Data: ChEMBL document CHEMBL1138525 (J Med Chem, 2009)
Active and inactive are the calls of the source. The rule behind the calls is not given here.

Tests used:
Assay type in all cases: functional, cell-based
P2Y purinoceptor 2 [1] = target: P2Y purinoceptor 2 (Homo sapiens, UniProt P41231, C278S); experiment: Agonist activity at N-terminal HA epitope-tagged human P2Y2 receptor C278S mutant expressed in human 1321N1 cells assessed as increase in intracellular calcium level
Procedure, shortened: (§1)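 1321N1 astrocytoma cells stably expressing mutant receptor (retroviral transfection, G418 selection), loaded with Oregon Green BAPTA-1/AM in Krebs-HEPES pH 7.4 for 1 h at room temperature. Plated at 150000 cells/well and held 20 min at 28 °C in the dark. Efficacy relative to 100 µM carbachol.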

[2] = test system: P2Y purinoceptor 2 (Homo sapiens), P41231 [S296A]; experiment: Agonist activity at N-terminal HA epitope-tagged human P2Y2 receptor S296A mutant expressed in human 1321N1 cells assessed as increase in intracellular calcium level relative to carbachol
Procedure, shortened: (§2)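 Retrovirally transduced stable 1321N1 astrocytoma lines (wild-type lines of differing expression, or mutants) in suspension, loaded with Oregon Green BAPTA-1/AM for 1 h at room temperature. Cells were plated at 150000 per well in Krebs-HEPES pH 7.4 and held 20 min at 28 °C in the dark. Agonist was then injected, with fluorescence read at ex 485/em 520 nm for 60 × 0.4 s.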

P2Y purinoceptor 2 [3] = target: P2Y purinoceptor 2 (Homo sapiens, UniProt P41231, S296A); experiment: Agonist activity at N-terminal HA epitope-tagged human P2Y2 receptor S296A mutant expressed in human 1321N1 cells assessed as increase in intracellular calcium level
Procedure, shortened: (§3)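 Retrovirally transduced stable 1321N1 astrocytoma lines (wild-type lines of differing expression, or mutants) in suspension, loaded with Oregon Green BAPTA-1/AM for 1 h at room temperature. Cells were plated at 150000 per well in Krebs-HEPES pH 7.4 and held 20 min at 28 °C in the dark.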

P2Y purinoceptor 2 [4] = target: T1, P2Y purinoceptor 2 (Homo sapiens, UniProt P41231); experiment: Agonist activity at N-terminal HA epitope-tagged wild type 3 human P2Y2 receptor expressed in human 1321N1 cells assessed as increase in intracellular calcium level relative to carbachol; procedure, shortened: as §2
1321-N1 = experiment: Effect on intracellular calcium level in non transfected human 1321N1 cells
P2Y purinoceptor 2 [5] = target: T1, P2Y purinoceptor 2; experiment: Agonist activity at N-terminal HA epitope-tagged wild type human P2Y2 receptor expressed in human 1321N1 cells assessed as increase in intracellular calcium level; procedure, shortened: as §2
P2Y purinoceptor 2 [6] = target: T1, P2Y purinoceptor 2; experiment: Agonist activity at N-terminal HA epitope-tagged wild type 1 human P2Y2 receptor expressed in human 1321N1 cells assessed as increase in intracellular calcium level; procedure, shortened: as §2
P2Y purinoceptor 2 [7] = target: T1, P2Y purinoceptor 2; experiment: Agonist activity at N-terminal HA epitope-tagged wild type 3 human P2Y2 receptor expressed in human 1321N1 cells assessed as increase in intracellular calcium level; procedure, shortened: as §3
P2Y purinoceptor 2 [8] = target: T1, P2Y purinoceptor 2; experiment: Agonist activity at N-terminal HA epitope-tagged wild type 4 human P2Y2 receptor expressed in human 1321N1 cells assessed as increase in intracellular calcium level; procedure, shortened: as §3
P2Y purinoceptor 2 [9] = target: P2Y purinoceptor 2 (Homo sapiens, UniProt P41231, Y114A); experiment: Agonist activity at N-terminal HA epitope-tagged human P2Y2 receptor Y114A mutant expressed in human 1321N1 cells assessed as increase in intracellular calcium level; procedure, shortened: as §1
P2Y purinoceptor 2 [10] = target: T1, P2Y purinoceptor 2; experiment: Agonist activity at N-terminal HA epitope-tagged wild type 4 human P2Y2 receptor expressed in human 1321N1 cells assessed as increase in intracellular calcium level relative to carbachol; procedure, shortened: as §2
[11] = test system: P2Y purinoceptor 2 (Homo sapiens), P41231 [Y114A]; experiment: Agonist activity at N-terminal HA epitope-tagged human P2Y2 receptor Y114A mutant expressed in human 1321N1 cells assessed as increase in intracellular calcium level relative to carbachol; procedure, shortened: as §2
P2Y purinoceptor 2 [12] = target: P2Y purinoceptor 2 (Homo sapiens, UniProt P41231, R177A/R180A); experiment: Agonist activity at N-terminal HA epitope-tagged human P2Y2 receptor R177A_R180A double mutant expressed in human 1321N1 cells assessed as increase in intracellular calcium level; procedure, shortened: as §1
[13] = test system: P2Y purinoceptor 2 (Homo sapiens), P41231 [R177A,R180A]; experiment: Agonist activity at N-terminal HA epitope-tagged human P2Y2 receptor R177A_R180A double mutant expressed in human 1321N1 cells assessed as increase in intracellular calcium level relative to carbachol; procedure, shortened: as §2
P2Y purinoceptor 2 [14] = target: P2Y purinoceptor 2 (Homo sapiens, UniProt P41231, R177A); experiment: Agonist activity at N-terminal HA epitope-tagged human P2Y2 receptor R177A mutant expressed in human 1321N1 cells assessed as increase in intracellular calcium level; procedure, shortened: as §1
[15] = test system: P2Y purinoceptor 2 (Homo sapiens), P41231 [R177A]; experiment: Agonist activity at N-terminal HA epitope-tagged human P2Y2 receptor R177A mutant expressed in human 1321N1 cells assessed as increase in intracellular calcium level relative to carbachol; procedure, shortened: as §2
P2Y purinoceptor 2 [16] = target: P2Y purinoceptor 2 (Homo sapiens, UniProt P41231, R180A); experiment: Agonist activity at N-terminal HA epitope-tagged human P2Y2 receptor R180A mutant expressed in human 1321N1 cells assessed as increase in intracellular calcium level; procedure, shortened: as §1
[17] = test system: P2Y purinoceptor 2 (Homo sapiens), P41231 [R180A]; experiment: Agonist activity at N-terminal HA epitope-tagged human P2Y2 receptor R180A mutant expressed in human 1321N1 cells assessed as increase in intracellular calcium level relative to carbachol; procedure, shortened: as §2
P2Y purinoceptor 2 [18] = target: P2Y purinoceptor 2 (Homo sapiens, UniProt P41231, R272A); experiment: Agonist activity at N-terminal HA epitope-tagged human P2Y2 receptor R272A mutant expressed in human 1321N1 cells assessed as increase in intracellular calcium level; procedure, shortened: as §1
[19] = test system: P2Y purinoceptor 2 (Homo sapiens), P41231 [R272A]; experiment: Agonist activity at N-terminal HA epitope-tagged human P2Y2 receptor R272A mutant expressed in human 1321N1 cells assessed as increase in intracellular calcium level relative to carbachol; procedure, shortened: as §2
P2Y purinoceptor 2 [20] = target: P2Y purinoceptor 2 (Homo sapiens, UniProt P41231, Y118A); experiment: Agonist activity at N-terminal HA epitope-tagged human P2Y2 receptor Y118A mutant expressed in human 1321N1 cells assessed as increase in intracellular calcium level; procedure, shortened: as §1
P2Y purinoceptor 2 [21] = target: P2Y purinoceptor 2 (Homo sapiens, UniProt P41231, R194H); experiment: Agonist activity at N-terminal HA epitope-tagged human P2Y2 receptor R194H mutant expressed in human 1321N1 cells assessed as increase in intracellular calcium level; procedure, shortened: as §1
[22] = test system: P2Y purinoceptor 2 (Homo sapiens), P41231 [R194H]; experiment: Agonist activity at N-terminal HA epitope-tagged human P2Y2 receptor R194H mutant expressed in human 1321N1 cells assessed as increase in intracellular calcium level relative to carbachol; procedure, shortened: as §2
P2Y purinoceptor 2 [23] = target: P2Y purinoceptor 2 (Homo sapiens, UniProt P41231, Y198A); experiment: Agonist activity at N-terminal HA epitope-tagged human P2Y2 receptor Y198A mutant expressed in human 1321N1 cells assessed as increase in intracellular calcium level; procedure, shortened: as §1
[24] = test system: P2Y purinoceptor 2 (Homo sapiens), P41231 [Y198A]; experiment: Agonist activity at N-terminal HA epitope-tagged human P2Y2 receptor Y198A mutant expressed in human 1321N1 cells assessed as increase in intracellular calcium level relative to carbachol; procedure, shortened: as §2
[25] = test system: P2Y purinoceptor 2 (Homo sapiens), P41231 [C278S]; experiment: Agonist activity at N-terminal HA epitope-tagged human P2Y2 receptor C278S mutant expressed in human 1321N1 cells assessed as increase in intracellular calcium level relative to carbachol; procedure, shortened: as §2
[26] = test system: P2Y purinoceptor 2 (Homo sapiens), P41231 [Y118A]; experiment: Agonist activity at N-terminal HA epitope-tagged human P2Y2 receptor Y118A mutant expressed in human 1321N1 cells assessed as increase in intracellular calcium level relative to carbachol; procedure, shortened: as §2
Sequence of P2Y purinoceptor 2 (Homo sapiens), P41231 [Y118A] (P41231 whole entry Y118A): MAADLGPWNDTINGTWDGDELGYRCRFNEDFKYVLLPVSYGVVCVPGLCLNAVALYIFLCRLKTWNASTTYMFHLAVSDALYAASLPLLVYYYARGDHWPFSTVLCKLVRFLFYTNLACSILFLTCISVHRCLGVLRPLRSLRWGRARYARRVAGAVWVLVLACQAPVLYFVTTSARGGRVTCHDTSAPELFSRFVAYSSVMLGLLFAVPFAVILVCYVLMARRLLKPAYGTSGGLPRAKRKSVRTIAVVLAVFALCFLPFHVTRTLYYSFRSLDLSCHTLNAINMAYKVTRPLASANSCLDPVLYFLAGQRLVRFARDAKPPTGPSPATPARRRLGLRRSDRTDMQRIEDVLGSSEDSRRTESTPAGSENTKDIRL

T1 sequence (P41231 whole entry): as the sequence (P41231 whole entry Y118A) above, with A118Y counted along it
Sequence of P2Y purinoceptor 2 (Homo sapiens), P41231 [R177A,R180A] (P41231 whole entry R177A/R180A): as the sequence (P41231 whole entry Y118A) above, with A118Y, R177A, R180A counted along it
Sequence of P2Y purinoceptor 2 (Homo sapiens, UniProt P41231, R177A/R180A) (P41231 whole entry R177A/R180A): as the sequence (P41231 whole entry Y118A) above, with A118Y, R177A, R180A counted along it
Sequence of P2Y purinoceptor 2 (Homo sapiens, UniProt P41231, R180A) (P41231 whole entry R180A): as the sequence (P41231 whole entry Y118A) above, with A118Y, R180A counted along it
Sequence of P2Y purinoceptor 2 (Homo sapiens), P41231 [R180A] (P41231 whole entry R180A): as the sequence (P41231 whole entry Y118A) above, with A118Y, R180A counted along it
Sequence of P2Y purinoceptor 2 (Homo sapiens), P41231 [R177A] (P41231 whole entry R177A): as the sequence (P41231 whole entry Y118A) above, with A118Y, R177A counted along it
Sequence of P2Y purinoceptor 2 (Homo sapiens, UniProt P41231, R177A) (P41231 whole entry R177A): as the sequence (P41231 whole entry Y118A) above, with A118Y, R177A counted along it
Sequence of P2Y purinoceptor 2 (Homo sapiens, UniProt P41231, Y118A) (P41231 whole entry Y118A): as the sequence (P41231 whole entry Y118A) above
Sequence of P2Y purinoceptor 2 (Homo sapiens), P41231 [R194H] (P41231 whole entry R194H): as the sequence (P41231 whole entry Y118A) above, with A118Y, R194H counted along it
Sequence of P2Y purinoceptor 2 (Homo sapiens, UniProt P41231, R194H) (P41231 whole entry R194H): as the sequence (P41231 whole entry Y118A) above, with A118Y, R194H counted along it
Sequence of P2Y purinoceptor 2 (Homo sapiens, UniProt P41231, S296A) (P41231 whole entry S296A): as the sequence (P41231 whole entry Y118A) above, with A118Y, S296A counted along it
Sequence of P2Y purinoceptor 2 (Homo sapiens), P41231 [S296A] (P41231 whole entry S296A): as the sequence (P41231 whole entry Y118A) above, with A118Y, S296A counted along it
Sequence of P2Y purinoceptor 2 (Homo sapiens, UniProt P41231, Y198A) (P41231 whole entry Y198A): as the sequence (P41231 whole entry Y118A) above, with A118Y, Y198A counted along it
Sequence of P2Y purinoceptor 2 (Homo sapiens), P41231 [Y198A] (P41231 whole entry Y198A): as the sequence (P41231 whole entry Y118A) above, with A118Y, Y198A counted along it
Sequence of P2Y purinoceptor 2 (Homo sapiens), P41231 [R272A] (P41231 whole entry R272A): as the sequence (P41231 whole entry Y118A) above, with A118Y, R272A counted along it
Sequence of P2Y purinoceptor 2 (Homo sapiens, UniProt P41231, R272A) (P41231 whole entry R272A): as the sequence (P41231 whole entry Y118A) above, with A118Y, R272A counted along it
Sequence of P2Y purinoceptor 2 (Homo sapiens, UniProt P41231, C278S) (P41231 whole entry C278S): as the sequence (P41231 whole entry Y118A) above, with A118Y, C278S counted along it
Sequence of P2Y purinoceptor 2 (Homo sapiens), P41231 [C278S] (P41231 whole entry C278S): as the sequence (P41231 whole entry Y118A) above, with A118Y, C278S counted along it
Sequence of P2Y purinoceptor 2 (Homo sapiens, UniProt P41231, Y114A) (P41231 whole entry Y114A): as the sequence (P41231 whole entry Y118A) above, with Y114A, A118Y counted along it
Sequence of P2Y purinoceptor 2 (Homo sapiens), P41231 [Y114A] (P41231 whole entry Y114A): as the sequence (P41231 whole entry Y118A) above, with Y114A, A118Y counted along it

- EC50 (P2Y purinoceptor 2 [1]): 2090 nM
- Efficacy [2]: 3%
- EC50 (P2Y purinoceptor 2 [3]): > 300000 nM
- Efficacy (P2Y purinoceptor 2 [4]): 100%
- Activity (P2Y purinoceptor 2 [5]): Dose-dependent effect
- EC50 (P2Y purinoceptor 2 [6]): 781 nM
- EC50 (P2Y purinoceptor 2 [7]): 80.4 nM
- EC50 (P2Y purinoceptor 2 [8]): 59 nM
- EC50 (P2Y purinoceptor 2 [9]): 37.2 nM
- Efficacy (P2Y purinoceptor 2 [10]): 138%
- Efficacy [11]: 107%
- EC50 (P2Y purinoceptor 2 [12]): 123 nM
- Efficacy [13]: 109%
- EC50 (P2Y purinoceptor 2 [14]): 50.1 nM
- Efficacy [15]: 133%
- EC50 (P2Y purinoceptor 2 [16]): 138 nM
- Efficacy [17]: 130%
- EC50 (P2Y purinoceptor 2 [18]): 20600 nM
- Efficacy [19]: 99%
- EC50 (P2Y purinoceptor 2 [20]): 157 nM
- EC50 (P2Y purinoceptor 2 [21]): 121 nM
- Efficacy [22]: 127%
- EC50 (P2Y purinoceptor 2 [23]): 108 nM
- Efficacy [24]: 128%
- Efficacy [25]: 86%
- Efficacy [26]: 43%
Structure (SMILES): O=c1ccn([C@@H]2O[C@H](COP(=O)(O)OP(=O)(O)OP(=O)(O)O)[C@@H](O)[C@H]2O)c(=O)[nH]1 [URIDINE TRIPHOSPHATE]
- Activity (1321-N1): inactive
